# Laboratory results taken from PubChem BioAssay.
# The source made the active and inactive calls.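 The calls were made as follows, unless noted: active = GFP response above 150% of the DMSO level; inconclusive = fewer than 70 events counted for a yeast strain; inactive = the rest.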
# Tests used:
# [1] = hit retest on RPL19A-GFP reporter strain – cell-based, S. cerevisiae, flow cytometry, cherry picks, mother/daughter gates, confirmation (AID 2270;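 active = GFP response below 50% of the DMSO control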); conditions: 3 h, at 10 µM, stronger effect = lower value, 100 = same GFP as DMSO wells
# [2] = yeast TOR pathway reporter LAP4-GFP change – cell-based, cherry picks, flow cytometry, mother/daughter gates, confirmation (AID 2271;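 active = GFP response above 150% of the DMSO control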;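 also: ratio of sample to DMSO plate mean so 100% equals DMSO level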); conditions: S. cerevisiae LAP4-GFP strain, 3 h, at 10 µM, stronger effect = higher value, 100 means same as DMSO control
# Outline: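 Test system: GFP-fusion yeast strain / Amount: 0.2 OD600 cells / Buffer or medium: SC medium / Dosing: 10 µM single dose / Incubation: compound exposure 3 h at 30 °C, end-over-end rotation / Detection: HT flow cytometry, GFP fluorescence channel / Evaluation: median GFP fluorescence as percent of plate-mean DMSO wells / Control set: DMSO-only negative wells, rapamycin 400 ng/mL positive wells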
# [3] = TOR pathway reporter MEP2-GFP, retest of hits – S. cerevisiae, flow cytometry GFP, cherry picks, confirmation (AID 2272;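 active = GFP response above 150% of the DMSO control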;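 also: ratio of well signal to plate DMSO mean so 100% equals DMSO level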); conditions: S. cerevisiae MEP2-GFP strain, 3 h, at 10 µM, stronger effect = higher value
# [4] = yeast AGP1-GFP fluorescence change, single-dose – cell-based, flow cytometry, S. cerevisiae, cherry picks, confirmation (AID 2273);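 also: median GFP channel fluorescence over the whole cell population gate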; conditions: S. cerevisiae AGP1-GFP strain, 3 h, at 10 µM
# [5] = TOR pathway CIT2 reporter hit retest – S. cerevisiae, GFP fusion, cherry picks, mother/daughter gates, confirmation (AID 2274); conditions: S. cerevisiae CIT2-GFP strain, flow cytometry, 3 h, at 10 µM, stronger effect = higher value
# [6] = measured here: daughter cell gate
# [7] = measured here: mother cell gate
# [8] = measured here: daughter cell gate response
# [9] = measured here: mother cell gate response
Structure (SMILES),GFP response vs DMSO [1],"GFP response vs DMSO [1, 6]","GFP response vs DMSO [1, 7]",GFP response relative to DMSO [2],"GFP response relative to DMSO [2, 8]","GFP response relative to DMSO [2, 9]",GFP response vs DMSO [3],"GFP response, % of DMSO [4]","GFP response, % of DMSO [5]","GFP response, % of DMSO [5, 6]","GFP response, % of DMSO [5, 7]"
O=C1c2ccsc2SCCN1Cc1ccc(Cl)cc1Cl,96% (inactive),94.2%,95.5%,108% (inactive),107%,110%,94.7% (inactive),98.2% (inactive),90.1% (inactive),90.2%,91.9%
O=C(c1ccccc1)c1ccccc1N1C(=O)C=CC1=O,90.5% (inactive),61.6%,81.2%,266% (active),156%,263%,156% (inactive),129% (inactive),86% (inactive),95.2%,71.8%
COc1cccc2c1Oc1ncccc1N(C(=O)CCC(=O)NCc1ccc(C)cc1)C2,101% (inactive),100%,103%,95.7% (inactive),94.2%,96.2%,99% (inactive),106% (inactive),98.8% (inactive),99.2%,98.1%
Cc1ccc(NC(=O)c2ccccc2O)cc1,103% (inactive),102%,102%,100% (inactive),95%,99.5%,110% (inactive),101% (inactive),104% (inactive),106%,99.1%
CCOC(=O)C1=C(Cc2ccc(Cl)cc2)C(=O)c2ccccc2C1=O,99.1% (inactive),98.5%,98.1%,112% (inactive),107%,111%,104% (inactive),97.3% (inactive),99.3% (inactive),102%,94.5%
O=C(CCc1ccccc1)NNC(=S)NC(=O)c1ccccc1,106% (inactive),106%,107%,186% (active),180%,185%,116% (inactive),100% (inactive),106% (inactive),113%,100%
CCCc1[nH]nc2c1C(c1ccc(OCCN3CCOCC3)c(OC)c1)C(C#N)=C(N)O2 (stereo not drawn),96.6% (inactive),96.4%,98.2%,97.9% (inactive),99.2%,96.1%,102% (inactive),93.9% (inactive),101% (inactive),103%,101%
COc1ccc(/C=N/Nc2nc(-c3cccnc3)nc3ccccc23)cc1OC,100% (inactive),99.3%,102%,129% (inactive),130%,129%,137% (inactive),104% (inactive),144% (inactive),143%,141%
Cc1cc(O)c(C(=O)/C=C/c2cccc([N+](=O)[O-])c2)c(=O)o1,98.7% (inactive),101%,95.8%,149% (inactive),142%,152%,110% (inactive),107% (inactive),86.1% (inactive),90.5%,81.5%
Cc1c(C(=O)Nc2ccccc2)cnn1-c1ccccc1,98.2% (inactive),97.4%,99.2%,103% (inactive),101%,105%,105% (inactive),96.8% (inactive),104% (inactive),97.2%,103%
O=C(/C=C/c1ccc(F)cc1)NC(=S)NNC(=O)c1cnccn1,108% (inactive),89.8%,105%,313% (active),146%,301%,132% (inactive),83.4% (inactive),124% (inactive),101%,113%
CC(C)C(=O)Nc1ccc(NC(=O)c2cc3ccccc3o2)cc1,99.6% (inactive),100%,98.6%,102% (inactive),101%,102%,99.3% (inactive),99.1% (inactive),100% (inactive),97.6%,100%
CC(C)COC(=O)NCC12C=CC(O1)C1C(=O)N(c3ccc(Cl)cc3)C(=O)C12 (stereo not drawn),99.6% (inactive),99.5%,98.4%,98.9% (inactive),101%,99.5%,106% (inactive),107% (inactive),101% (inactive),101%,102%
COc1ccccc1/C=C/C=N/NC(=O)c1cccs1,97.8% (inactive),97.3%,97.5%,99.8% (inactive),95.6%,102%,107% (inactive),100% (inactive),99.1% (inactive),96.5%,97.7%
O=C(CCC(F)(F)F)N1CCC(CO)(CCc2ccccc2)CC1,102% (inactive),99.8%,102%,91.4% (inactive),95.6%,92.1%,102% (inactive),101% (inactive),107% (inactive),106%,106%
Cc1ccccc1N1C(=O)C(Cl)=C(N2CCN(c3ccccc3)CC2)C1=O,100% (inactive),98.7%,100%,101% (inactive),102%,102%,100% (inactive),93% (inactive),95.2% (inactive),94.8%,94.4%
Cc1cccc(/C=C/c2onc(C)c2[N+](=O)[O-])n1,99.9% (inactive),99.5%,96.6%,146% (inactive),137%,147%,100% (inactive),94.3% (inactive),87.4% (inactive),91.5%,82.6%

Structure (SMILES),GFP response vs DMSO [1],"GFP response vs DMSO [1, 6]","GFP response vs DMSO [1, 7]",GFP response relative to DMSO [2],"GFP response relative to DMSO [2, 8]","GFP response relative to DMSO [2, 9]",GFP response vs DMSO [3],"GFP response, % of DMSO [4]","GFP response, % of DMSO [5]","GFP response, % of DMSO [5, 6]","GFP response, % of DMSO [5, 7]"
Cc1ccc(S(=O)(=O)Nc2cc(Cl)c(O)c3ncccc23)cc1,95.2% (inactive),94.2%,97.1%,122% (inactive),120%,126%,110% (inactive),91.2% (inactive),97.8% (inactive),100%,96.8%
O=[N+]([O-])c1cccnc1S(=O)(=O)c1ccccc1,97.6% (inactive),94.7%,96.2%,114% (inactive),110%,112%,103% (inactive),102% (inactive),90.1% (inactive),88.4%,89.5%
Cc1ccc(N2CC(C(=O)OCc3nnc(-c4ccccc4)o3)CC2=O)cc1 (stereo not drawn),100% (inactive),102%,101%,102% (inactive),104%,101%,106% (inactive),96.2% (inactive),104% (inactive),104%,103%
O=[N+]([O-])c1ccc(N2N=C(c3ccco3)CC2c2ccccc2)cc1 (stereo not drawn),104% (inactive),104%,97.7%,107% (inactive),104%,108%,131% (inactive),99.8% (inactive),105% (inactive),105%,103%
COc1ccc(-c2nc(NC(=O)c3cc(C(C)(C)C)nn3C)sc2C)cc1,98.7% (inactive),100%,99%,98.9% (inactive),101%,99.5%,103% (inactive),100% (inactive),104% (inactive),103%,104%
CCOC(=O)C1(CCCc2ccccc2)CCN(C(=O)c2cc(C)nn2CC)CC1,99.3% (inactive),99.8%,99.8%,98.8% (inactive),102%,98.5%,97.5% (inactive),99.3% (inactive),102% (inactive),104%,101%
Cc1occc1-c1nnc(-c2cc([N+](=O)[O-])cc([N+](=O)[O-])c2)o1,88.1% (inactive),82.8%,85.9%,142% (inactive),126%,149%,123% (inactive),135% (inactive),87.2% (inactive),85.7%,81.8%
O=C(Nc1cccnc1)c1ccc(-c2ccc(Cl)cc2)o1,97.2% (inactive),93.9%,97.7%,101% (inactive),100%,103%,97.8% (inactive),94.1% (inactive),100% (inactive),98.1%,99.8%
CCCc1[nH]nc2c1C(c1ccc(OC)c(Cn3nnc4ccccc43)c1)C(C#N)=C(N)O2 (stereo not drawn),98% (inactive),98.6%,98.2%,104% (inactive),102%,103%,100% (inactive),103% (inactive),99.7% (inactive),99.1%,99.7%
Oc1c(Br)cc(Br)cc1C=Nc1ccc2[nH]ncc2c1,99.5% (inactive),89.2%,97.2%,185% (active),124%,176%,112% (inactive),102% (inactive),96.4% (inactive),102%,87.5%
Cc1ccc(C(c2cc(Cl)c3cccnc3c2O)N2CCN(C)CC2)cc1 (stereo not drawn),81.4% (inactive),94.4%,67.7%,184% (active),141%,208%,116% (inactive),95.9% (inactive),119% (inactive),97.4%,113%
Oc1c(Br)cc(Br)cc1C=NCc1ccccc1,101% (inactive),91.3%,101%,135% (inactive),105%,137%,112% (inactive),99.7% (inactive),104% (inactive),108%,92.1%
COCCn1c(=N)c(C(=O)NCc2ccco2)cc2c(=O)n3ccccc3nc21,100% (inactive),95.3%,93.5%,96.5% (inactive),96%,86.3%,95.2% (inactive),102% (inactive),100% (inactive),97.6%,97.1%
COc1ccc(NS(=O)(=O)c2cccc3ccccc23)cc1,99.4% (inactive),99.6%,99.2%,97.9% (inactive),97.6%,97.2%,102% (inactive),101% (inactive),99.7% (inactive),99.1%,98.5%
COc1ccccc1-c1nnc(NC(=O)c2ccc(S(=O)(=O)N3CCCC3)cc2)o1,102% (inactive),101%,104%,96.2% (inactive),98.7%,97.2%,102% (inactive),98% (inactive),107% (inactive),105%,107%
O=C(N/N=C/c1ccccn1)c1sc2ccccc2c1Cl,103% (inactive),94%,103%,118% (inactive),114%,126%,114% (inactive),99.3% (inactive),84.7% (inactive),88.9%,82.8%
